Most compounds without a hit are left out; they make up all but 2.6% or so of the library.
SENP1 FRET inh = blocks the human SENP1 SUMO protease catalytic domain; inhibition, % at 10 µM; Q9P0U3; recombinant SENP1 catalytic domain, CyPet-SUMO1-YPet FRET cleavage; hit rate 0.21% among 360,000;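 active = inhibition at least 30% at 10 µM, raw YFP signal under a set limit, fluorescence ratio 0.5 to 1.5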
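Assay system: hSENP1 catalytic domain, recombinant. Amount: SENP1 enzyme, 20 pM final. Schedule: 50 min reaction, RT, dark. Technique: FRET, CFP and YFP emission. Control set: no-enzyme wells low, DMSO-plus-enzyme wells high control.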
SENP6 inh = SENP6 protease inhibition; inhibition, % at 10 µM; hit rate 1.8% among 330,000; Recombinant SENP6 catalytic domain, aminoluciferin luminescence;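 active = inhibition above about 50% at the single tested dose, limit read from the data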
Target sequence (Q9GZR1 628-1112 limits assumed): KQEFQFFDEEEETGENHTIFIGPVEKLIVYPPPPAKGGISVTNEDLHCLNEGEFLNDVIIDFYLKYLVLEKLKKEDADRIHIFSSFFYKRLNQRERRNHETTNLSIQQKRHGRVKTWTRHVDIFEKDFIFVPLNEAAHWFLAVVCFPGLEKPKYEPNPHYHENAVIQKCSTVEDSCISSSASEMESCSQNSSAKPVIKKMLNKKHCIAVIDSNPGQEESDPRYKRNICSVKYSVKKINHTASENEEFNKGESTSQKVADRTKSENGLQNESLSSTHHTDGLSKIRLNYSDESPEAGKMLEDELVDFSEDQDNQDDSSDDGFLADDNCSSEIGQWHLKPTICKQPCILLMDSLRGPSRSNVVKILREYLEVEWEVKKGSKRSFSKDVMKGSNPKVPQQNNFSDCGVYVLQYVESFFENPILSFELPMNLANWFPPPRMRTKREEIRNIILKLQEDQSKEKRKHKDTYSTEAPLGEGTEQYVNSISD
Platelet DG rel = modulates dense granule release in human platelets. human platelet-rich plasma, SFLLRN dense granule ATP release, luminescence. inhibition, %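 (compounds screened at 7.5 µM in platelet-rich plasma)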. hit rate 0.22% among 300,000. AID 1663;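 active = mean replicate score, as percent of positive control, at or above 50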
SENP8 block-1 = SENP8 protease inhibition | Q96LD8 | hit rate 1.2% among 330,000 | purified SENP8, Z-RLRGG-aminoluciferin cleavage, luminescence | inhibition, % at 10 µM; in the data active = inhibition above about 50%
SENP8 block-2 = inhibitors of human SENP8 protease | recombinant SENP8, Nedd8 substrate fluorescence | inhibition, % at 20 µM | hit rate 0.64% among 360,000 | AID 602440; in the data active = inhibition mostly above about 40%, no sharp cut-off; inactive = mostly below about 27%
SENP7 block = blocks the human protease SENP7. recombinant SENP7, Z-RLRGG-aminoluciferin luminescence, 40 min. inhibition, % at 5 µM. hit rate 1.5% among 330,000. AID 434973;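 active = inhibition above about 50% at the single test dose, limit read from the data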
SENP8 conf = human SENP8 inhibition, confirmed | shares compounds with SENP7 block | Recombinant SENP8, Z-RLRGG-aminoluciferin luminescence, 60 min | inhibition, % at 12.5 µM | hit rate 40% among 6,200 | AID 488912;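 active = mean inhibition across replicates above about 50%, limit read from the data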
SENP6 conf = human SENP6 inhibition, confirmed. hit rate 58% among 6,200. inhibition, % at 12.5 µM. shares compounds with SENP7 block. AID 488915. recombinant SENP6, Z-RLRGG-aminoluciferin luminescence
SENP7 conf = human SENP7 inhibition, confirmed; shares compounds with SENP7 block; recombinant SENP7, Z-RLRGG-aminoluciferin luminescence, 40 min; inhibition, % at 12.5 µM; hit rate 69% among 6,200
Casp3 SENP sel = selectivity test for SENP inhibitors: human caspase-3 inhibition | shares compounds with SENP7 block | purified caspase-3, Z-DEVD-aminoluciferin luminescence, 60 min | inhibition, % at 12.5 µM | hit rate 60% among 6,200;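 active = mean inhibition above about 50%, limit read from the data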
Target sequence (P42574 28-227 limits assumed): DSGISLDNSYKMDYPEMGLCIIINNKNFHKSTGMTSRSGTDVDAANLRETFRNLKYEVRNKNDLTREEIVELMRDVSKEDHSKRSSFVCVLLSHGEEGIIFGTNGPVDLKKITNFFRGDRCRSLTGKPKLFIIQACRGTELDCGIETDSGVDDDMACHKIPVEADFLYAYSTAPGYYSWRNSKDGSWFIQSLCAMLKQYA
Luc interf = interferes with luciferase luminescence in SENP counter-screen. shares compounds with SENP7 block. Pre-incubated SENP8/Z-RLRGG-aminoluciferin, luciferase luminescence interference. inhibition, % at 12.5 µM. hit rate 39% among 6,200. AID 488919;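 active = mean inhibition above about 50% when retested at one dose, limit read from the data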
Large screens that a line does not name were inactive (follow-up assays come after a bar, where shown).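 Rule for the calls, unless noted: active = mean inhibition above about 50% in the one-dose retest (limit read from the data); inactive = the rest.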

Cc1cc2ncn(S(=O)(=O)c3ccc(S(=O)(=O)N4CCCCCC4)cc3)c2cc1C	SENP7 block 67.5 | SENP8 conf inactive | SENP6 conf inactive | SENP7 conf inactive | Casp3 SENP sel inactive | Luc interf inactive
CC(=O)c1sccc1NC(=O)CC(C)(C)CC(=O)O	none
O=C(NCCO)C(=O)NCC(c1cccs1)S(=O)(=O)c1ccc(F)cc1 (stereo not given)	none (no result: SENP6 inh, Platelet DG rel, SENP8 block-1, SENP7 block)
Clc1ccc(-c2nnc(SCc3ccon3)o2)c(Cl)c1	SENP6 inh 70, SENP8 block-1 61, SENP7 block 57 | SENP8 conf inactive | SENP6 conf 62 | SENP7 conf 87 | Casp3 SENP sel 64 | Luc interf 61
CCCCN(C=O)c1c(CC)nc2ccc(C(=O)NCCN(C)C)cn12	none (no result: SENP6 inh, Platelet DG rel, SENP8 block-1, SENP7 block)
O=c1cc(-c2ccc(O)cc2)oc2c1ccc1ccccc12	none (no result: Platelet DG rel)
CCOC(=O)CNC(=O)CSc1ncnc2c1cnn2-c1ccc(OC)cc1	SENP6 inh 70.1, SENP8 block-1 68.1 | SENP8 conf inactive | SENP6 conf inactive | SENP7 conf inactive | Casp3 SENP sel 75.4 | Luc interf inactive
CC[N+]1(CC(O)COC2CC(C)CC(C)(C)C2)CCOCC1 (stereo not given)	none
CSc1ccccc1OCc1cc(C(=O)N(Cc2nccn2C)C(C)C)no1	none
CCCn1nnc(NC(=O)c2ccc3c(c2)OCO3)n1	none
Brc1cccc(-c2nc(-c3ccncc3)no2)c1	SENP6 inh 70, SENP7 block 72 | SENP8 conf inactive | SENP6 conf 54 | SENP7 conf 64 | Casp3 SENP sel 59 | Luc interf inactive
CC(C)(C)c1ccc(C(=O)NNC(=O)CNC(=O)c2cccs2)cc1	none (no result: Platelet DG rel)
CCc1ccc(C(=O)Nc2nc(C)cs2)s1	SENP6 inh 76.1, SENP8 block-1 63.0, SENP7 block 81.8 | SENP8 conf 76.7 | SENP6 conf 73.2 | SENP7 conf 92.9 | Casp3 SENP sel 77.9 | Luc interf 77.4
Cc1ccc2c(c1)N=C(c1ccc(Cl)cc1)CO2	SENP6 inh 96.0, SENP8 block-1 95.0, SENP7 block 98.4 | SENP8 conf 83.0 | SENP6 conf 82.0 | SENP7 conf 85.2 | Casp3 SENP sel 80.4 | Luc interf 56.8
Cc1sc(NC(=O)/C=C/c2ccco2)c(C(=O)O)c1C	SENP6 inh 73 | SENP8 conf 72 | SENP6 conf 69 | SENP7 conf 88 | Casp3 SENP sel 85 | Luc interf inactive
O=C(COC(=O)C1CC1)NCc1ccc(Cl)cc1Cl	none (no result: Platelet DG rel)
N/C(=N\OC(=O)c1ccco1)c1cccc(Br)c1	SENP6 inh 78, SENP8 block-1 52, SENP7 block 74 | SENP8 conf 70 | SENP6 conf 68 | SENP7 conf 90 | Casp3 SENP sel 76 | Luc interf 67
CCCN(CC1CC1)c1nc(N)c2c(N)nc(OC)cc2c1C#N	SENP6 inh 81.7, SENP8 block-1 80.1 | SENP8 conf inactive | SENP6 conf inactive | SENP7 conf inactive | Casp3 SENP sel inactive | Luc interf inactive
CN(C)c1ccc(-c2nc3ccccc3n2C)cc1	SENP6 inh 91, SENP8 block-1 89, SENP7 block 96 | SENP8 conf 96 | SENP6 conf 98 | SENP7 conf 102 | Casp3 SENP sel 98 | Luc interf 96
Cc1cccnc1NC(=O)c1cc2ccccc2oc1=O	SENP7 block 91 | SENP8 conf 53 | SENP6 conf 52 | SENP7 conf 80 | Casp3 SENP sel 68 | Luc interf inactive
Cc1cccc(NC(=O)CSc2n[nH]c(-c3ccncc3)n2)c1C	none
CC1CCCC(NC(=O)c2ccc3c(c2)NC(=O)CS3)C1C (stereo not given)	none
O=C(O)c1ccc2ccc3ccccc3c2c1	none
Cc1cccc(NC(=S)NC2CC3C=CC2C3)c1 (stereo not given)	none
Cc1ccc(O)c(C(=O)c2cnn(-c3ccccc3)c2)c1	SENP6 inh 53 | SENP8 conf inactive | SENP6 conf inactive | SENP7 conf inactive | Casp3 SENP sel inactive | Luc interf inactive
Cc1cccc(-c2noc(-c3ccc4c(c3)OCO4)n2)c1	SENP6 inh 82, SENP8 block-1 70, SENP7 block 101 | SENP8 conf inactive | SENP6 conf inactive | SENP7 conf inactive | Casp3 SENP sel inactive | Luc interf inactive
OC(COC(c1ccccc1)c1ccccc1)CN1CCN(c2cccc(Cl)c2)CC1 (stereo not given)	SENP6 inh 101.2 | SENP8 conf inactive | SENP6 conf inactive | SENP7 conf inactive | Casp3 SENP sel inactive | Luc interf inactive
CCOc1ccc(NC(=O)c2cccc(NC(=O)c3ccccc3)c2)cc1	none
Cc1ccc(C(=O)c2coc3ccc(O)cc23)cc1	SENP6 inh 86, SENP8 block-1 88, SENP7 block 92 | SENP8 conf inactive | SENP6 conf 94 | SENP7 conf 100 | Casp3 SENP sel 84 | Luc interf 84
O=C(C1CCC(C(=O)N2CCc3ccccc32)CC1)N1CCc2ccccc21 (stereo not given)	none
CC(C)c1ccc2nc(N)sc2c1	none
CN(C)c1ccc(C=c2c3ccccc3n3c2c2ccccc2[n+]3C)cc1	none (no result: SENP6 inh, Platelet DG rel, SENP8 block-1, SENP7 block)
CC(=O)Nc1ccc(OCC(O)Cn2nc(C)c(C)c2C)cc1 (stereo not given)	none
COc1ccc(S(=O)(=O)Nc2cc(SCC(=O)O)c(O)c3ccccc23)cc1	SENP6 inh 76, SENP8 block-1 51 | SENP8 conf inactive | SENP6 conf 59 | SENP7 conf inactive | Casp3 SENP sel inactive | Luc interf inactive
CCOc1cc2c(C#N)c(N3CCOCC3)nc(N)c2c(N)n1	none
Clc1ncccc1-c1nnn(-c2ccccc2)n1	SENP6 inh 90.8, SENP8 block-1 86.4, SENP7 block 89.1 | SENP8 conf 88.5 | SENP6 conf 89.8 | SENP7 conf 99.0 | Casp3 SENP sel 92.2 | Luc interf 87.6
